ChEMBL document CHEMBL1154888, “Discorhabdins from the Korean marine sponge Sceptrella sp” (J Nat Prod, 2010)
≈ marks a conversion by molar mass, not a printed value.

Key:
Staphylococcus aureus = assay: Antibacterial activity against Staphylococcus aureus […]; format: functional
Micrococcus luteus = assay: Antibacterial activity against Micrococcus luteus IFO 12708; format: functional
Sortase A = biological target: T1, Sortase A (Staphylococcus aureus, UniProt Q9S446); assay: Inhibition of Staphylococcus aureus sortase A after 1 hr in the presence of fluorescent peptide Dabcul-QALPETGEE-Edans by fluorimetry
T1 sequence (Q9S446 whole entry): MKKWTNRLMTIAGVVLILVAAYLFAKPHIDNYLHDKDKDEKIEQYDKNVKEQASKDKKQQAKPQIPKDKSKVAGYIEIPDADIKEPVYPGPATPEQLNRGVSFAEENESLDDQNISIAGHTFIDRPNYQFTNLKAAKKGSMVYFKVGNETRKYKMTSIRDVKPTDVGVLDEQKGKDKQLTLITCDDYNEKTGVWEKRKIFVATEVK
In short: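 p-Hydroxymercuribenzoic acid (p-HMB) run alongside as the positive control.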

K562 = assay: Cytotoxicity against human K562 cells assessed as viable cells after 72 hrs by MTS/PMS assay; format: functional, cell-based; conditions: K562, 72 h
Salmonella enterica = assay: Antibacterial activity against Salmonella Typhimurium ATCC 14028; format: functional, Salmonella enterica subsp. enterica serovar Typhimurium
Escherichia coli = assay: Antibacterial activity against Escherichia coli ATCC 25922; format: functional
Proteus vulgaris = assay: Antibacterial activity against Proteus vulgaris ATCC 3851; format: functional
Bacillus subtilis = assay: Antibacterial activity against Bacillus subtilis ATCC 6633; format: functional
[1] = biological target: T2, Sortase A (Staphylococcus aureus) (UniProt Q9S446); assay: Selectivity ratio, inhibition of recombinant sortase A from Staphylococcus aureus of drug over the para-(hydroxymercury)benzoic acid sodium salt
T2 sequence (whole entry): T1 sequence (Q9S446 whole entry)

SMILES	MIC (Staphylococcus aureus) [µg/mL]	MIC (Micrococcus luteus) [µg/mL]	IC50 (Sortase A) [µM]	IC50 (K562) [µM]	MIC (Salmonella enterica) [µg/mL]	MIC (Escherichia coli) [µg/mL]	MIC (Proteus vulgaris) [µg/mL]	MIC (Bacillus subtilis) [µg/mL]	Selectivity ratio [1]
O=C1C(NCCc2ccc(O)cc2)=CC2=NCCc3c[nH]c1c32 [MAKALUVAMINE D]	> 100	50 (≈ 163 µM)	148	24.6	100 (≈ 325 µM)	> 100	> 100	25 (≈ 81.3 µM)	
O=C1C=C2S[C@H]3C[C@]2(C=C1Br)C1=C(N3)C(=O)c2[nH]cc3c2C1=NCC3 [(+)-DISCORHABDIN B]	50 (≈ 121 µM)	25 (≈ 60.3 µM)	132	7.2	100 (≈ 241 µM)	> 100	3.12 (≈ 7.54 µM)	12.5 (≈ 30.2 µM)	
O=C1C(NC2Cc3cc(Br)c(O)cc3S2)=CC2=NCCc3c[nH]c1c32 (centres undefined) [MAKALUVAMINE F]	50 (≈ 120 µM)	3.12 (≈ 7.51 µM)	175	8.9	100 (≈ 240 µM)	> 100	25 (≈ 60.1 µM)	12.5 (≈ 30 µM)	
O=C1C2=C3C4=[N+](CCc5c[nH]c1c54)C1[C@H](O)CC(=O)[C@@]3(C[C@@H](O)N2)[C@H]1O	> 100	50	6.5	2.2	> 100	> 100	> 100	> 100	10
O=C1C(Br)=CC2(C=C1Br)CCNC1=C2C2=NCCc3c[nH]c(c32)C1=O [DISCORHABDIN C]	> 100	12.5 (≈ 27 µM)	165	25.2	> 100	> 100	50 (≈ 108 µM)	25 (≈ 54 µM)	
O=C1C2=C3C4=[N+](CCc5c[nH]c1c54)C1C[C@@]34C[C@@H](N2)SC4=CC1=O	100	6.25		6.1	> 100	> 100	> 100	25	
CO[C@H]1C2C(=O)C=C3S[C@H]4C[C@]31C1=C(N4)C(=O)c3[nH]cc4c3C1=[N+]2CC4	50	12.5	146	2.5	100	> 100	100	50	
O=C1C2=C(C3=NCCc4c[nH]c1c43)C1(C=C(Br)C(O)C(Br)=C1)CCN2 (centres undefined) [DIHYDRODISCORHABDIN C]	> 100	100 (≈ 215 µM)	> 300	20.2	> 100	> 100	> 100	100 (≈ 215 µM)	
O=C1C=C[C@]2(C=C1Br)CCNC1=C2C2=NCCc3c[nH]c(c32)C1=O	100 (≈ 260 µM)	50 (≈ 130 µM)	186	1.3	50 (≈ 130 µM)	> 100	25 (≈ 65.1 µM)	50 (≈ 130 µM)	
O=C1C=C[C@@]23C[C@@H](NC4=C2C2=NCCc5c[nH]c(c52)C4=O)SC3=C1 [1-DEBROMODISCORHABDIN B]	25 (≈ 74.5 µM)	25 (≈ 74.5 µM)	160	25	50 (≈ 149 µM)	> 100	50 (≈ 149 µM)	12.5 (≈ 37.3 µM)	
COc1cccc2c1C(=O)c1c(O)c3c(c(O)c1C2=O)C[C@@](O)(C(=O)CO)C[C@@H]3O[C@H]1C[C@H](N)[C@H](O)[C@H](C)O1 [DOXORUBICIN]				8.5					
O=C1C=CC2(C=C1)CCNC1=C2C2=NCCc3c[nH]c(c32)C1=O [DIDEBROMODISCORHABDIN C]	> 100	> 100	127	21	> 100	> 100	> 100	> 100	
O=C1C2=C3C4=[N+](CCc5c[nH]c1c54)C1C[C@@]34C[C@@H](N2)SC4=C[C@H]1O	> 100	25	75.7	2.1	> 100	> 100	50	25	
CC1(C)S[C@@H]2[C@H](NC(=O)[C@H](N)c3ccccc3)C(=O)N2[C@H]1C(=O)O [AMPICILLIN]	1.56 (≈ 4.46 µM)	1.56 (≈ 4.46 µM)			3.12 (≈ 8.93 µM)	12.5 (≈ 35.8 µM)	3.12 (≈ 8.93 µM)	1.56 (≈ 4.46 µM)	
O=C1C2=C3C4=[N+](CCc5c[nH]c1c54)C1[C@H](O)C=C4S[C@@H](C[C@@]43[C@H]1O)N2	> 100	25	192	2.5	> 100	> 100	50	100	
O=C1C2=C3C4=[N+](CCc5c[nH]c1c54)C1C(=O)C=C4S[C@@H](C[C@@]43[C@H]1O)N2	50	12.5	130	4.5	100	> 100	100	25	
